Results: ChEMBL document CHEMBL1147655, “Design and synthesis of 8-octyl-benzolactam-V9, a selective activator for protein kinase C epsilon and eta” (J Med Chem, 2006)

What was measured:
[1] = biological target: T1, Protein kinase C alpha type (Homo sapiens, UniProt P17252); assay: Displacement of [3H]phorbol 12,13-dibutyrate from PKC alpha-C1B
[2] = biological target: T2, Protein kinase C eta type (Homo sapiens, UniProt P24723); assay: Displacement of [3H]phorbol 12,13-dibutyrate from PKC eta-C1B
[3] = biological target: T3, Protein kinase C gamma type (Homo sapiens, UniProt P05129); assay: Displacement of [3H]phorbol 12,13-dibutyrate from PKC gamma-C1B
[4] = biological target: T2, Protein kinase C eta type; assay: Displacement of [3H]phorbol 12,13-dibutyrate from PKC eta-C1A
[5] = biological target: T4, Protein kinase C epsilon type (Homo sapiens) (UniProt Q02156); assay: Induction of GFP-tagged PKC epsilon translocation in HeLa cells measured as ratio of fluorescence intensity in plasma membrane to cytosol at 10 uM; type: cell-based
T4 sequence (whole entry): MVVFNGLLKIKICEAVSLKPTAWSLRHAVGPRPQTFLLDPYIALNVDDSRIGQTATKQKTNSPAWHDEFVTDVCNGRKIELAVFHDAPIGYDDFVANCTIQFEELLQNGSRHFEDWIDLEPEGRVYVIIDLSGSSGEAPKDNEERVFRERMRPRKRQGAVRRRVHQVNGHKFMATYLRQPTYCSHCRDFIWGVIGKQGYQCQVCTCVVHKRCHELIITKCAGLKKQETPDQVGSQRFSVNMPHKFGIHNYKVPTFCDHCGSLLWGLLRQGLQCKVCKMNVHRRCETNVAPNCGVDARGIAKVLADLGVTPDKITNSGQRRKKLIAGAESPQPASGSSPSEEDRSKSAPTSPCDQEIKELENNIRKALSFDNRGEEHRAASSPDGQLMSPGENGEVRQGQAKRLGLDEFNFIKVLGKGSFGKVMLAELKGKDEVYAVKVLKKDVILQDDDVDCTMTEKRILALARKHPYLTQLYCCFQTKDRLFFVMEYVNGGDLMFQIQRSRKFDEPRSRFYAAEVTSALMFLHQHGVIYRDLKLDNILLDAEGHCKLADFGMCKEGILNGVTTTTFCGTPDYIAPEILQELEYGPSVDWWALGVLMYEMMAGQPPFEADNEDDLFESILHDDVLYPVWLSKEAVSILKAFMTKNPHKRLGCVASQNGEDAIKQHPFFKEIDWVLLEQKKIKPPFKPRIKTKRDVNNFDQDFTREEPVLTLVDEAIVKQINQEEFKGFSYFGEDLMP
Procedure, shortened: (§1)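 HeLa cells transfected with GFP-fused PKC isozyme, cultured 16-48 h, then medium switched to HEPES buffer (135 mM NaCl, 5.4 mM KCl, 1 mM MgCl2, 1.8 mM CaCl2, 5 mM HEPES, 10 mM glucose, pH 7.3). Compound added at stated final concentration, 37 °C; confocal time series (488 nm excitation, 505-550 nm emission). R = membrane/mean cytosolic intensity from line profiles; maximum R reported, SD of at least three measurements.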

[6] = biological target: T1, Protein kinase C alpha type; assay: Displacement of [3H]phorbol 12,13-dibutyrate from PKC alpha-C1A
[7] = biological target: T5, Protein kinase C epsilon type (Homo sapiens, UniProt Q02156); assay: Displacement of [3H]phorbol 12,13-dibutyrate from PKC epsilon-C1A
T5 sequence (Q02156 whole entry): T4 sequence (whole entry)

[8] = biological target: T2, Protein kinase C eta type; assay: Induction of GFP-tagged PKC eta translocation in HeLa cells measured as ratio of fluorescence intensity in plasma membrane to cytosol at 10 uM; type: cell-based; procedure, shortened: as §1
[9] = biological target: T1, Protein kinase C alpha type; assay: Induction of GFP-tagged PKC alpha translocation in HeLa cells measured as ratio of fluorescence intensity in plasma membrane to cytosol at 10 uM; type: cell-based; procedure, shortened: as §1
[10] = biological target: T6, Protein kinase C beta type (Homo sapiens, UniProt P05771); assay: Induction of GFP-tagged PKC beta translocation in HeLa cells measured as ratio of fluorescence intensity in plasma membrane to cytosol at 10 uM; type: cell-based; procedure, shortened: as §1
Target sequence in this assay (P05771 2-671 limits assumed): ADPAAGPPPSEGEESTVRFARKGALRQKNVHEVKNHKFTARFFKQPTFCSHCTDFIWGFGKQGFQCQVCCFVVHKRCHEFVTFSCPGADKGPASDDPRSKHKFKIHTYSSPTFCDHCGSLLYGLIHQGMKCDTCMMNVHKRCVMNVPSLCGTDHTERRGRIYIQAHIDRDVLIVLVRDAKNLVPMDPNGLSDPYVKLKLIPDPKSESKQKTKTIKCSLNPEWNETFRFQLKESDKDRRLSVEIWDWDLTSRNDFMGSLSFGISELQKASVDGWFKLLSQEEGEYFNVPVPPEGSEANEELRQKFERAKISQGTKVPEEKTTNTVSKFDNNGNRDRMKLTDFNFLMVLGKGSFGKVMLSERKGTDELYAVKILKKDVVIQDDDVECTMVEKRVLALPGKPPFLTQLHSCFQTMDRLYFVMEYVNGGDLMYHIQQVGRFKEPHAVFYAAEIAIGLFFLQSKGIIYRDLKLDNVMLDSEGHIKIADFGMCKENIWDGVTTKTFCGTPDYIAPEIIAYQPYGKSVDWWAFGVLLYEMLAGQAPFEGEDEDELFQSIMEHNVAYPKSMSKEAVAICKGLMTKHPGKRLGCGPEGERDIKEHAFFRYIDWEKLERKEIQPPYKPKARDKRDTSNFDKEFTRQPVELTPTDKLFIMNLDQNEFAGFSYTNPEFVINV

[11] = biological target: T3, Protein kinase C gamma type; assay: Induction of GFP-tagged PKC gamma translocation in HeLa cells measured as ratio of fluorescence intensity in plasma membrane to cytosol at 10 uM; type: cell-based; procedure, shortened: as §1
[12] = biological target: T2, Protein kinase C eta type; assay: Induction of GFP-tagged PKC eta translocation in HeLa cells measured as ratio of fluorescence intensity in plasma membrane to cytosol at 0.5 uM; type: cell-based; procedure, shortened: as §1
[13] = biological target: T6, Protein kinase C beta type; assay: Displacement of [3H]phorbol 12,13-dibutyrate from PKC beta-C1B
Target sequence in this assay (P05771 whole entry): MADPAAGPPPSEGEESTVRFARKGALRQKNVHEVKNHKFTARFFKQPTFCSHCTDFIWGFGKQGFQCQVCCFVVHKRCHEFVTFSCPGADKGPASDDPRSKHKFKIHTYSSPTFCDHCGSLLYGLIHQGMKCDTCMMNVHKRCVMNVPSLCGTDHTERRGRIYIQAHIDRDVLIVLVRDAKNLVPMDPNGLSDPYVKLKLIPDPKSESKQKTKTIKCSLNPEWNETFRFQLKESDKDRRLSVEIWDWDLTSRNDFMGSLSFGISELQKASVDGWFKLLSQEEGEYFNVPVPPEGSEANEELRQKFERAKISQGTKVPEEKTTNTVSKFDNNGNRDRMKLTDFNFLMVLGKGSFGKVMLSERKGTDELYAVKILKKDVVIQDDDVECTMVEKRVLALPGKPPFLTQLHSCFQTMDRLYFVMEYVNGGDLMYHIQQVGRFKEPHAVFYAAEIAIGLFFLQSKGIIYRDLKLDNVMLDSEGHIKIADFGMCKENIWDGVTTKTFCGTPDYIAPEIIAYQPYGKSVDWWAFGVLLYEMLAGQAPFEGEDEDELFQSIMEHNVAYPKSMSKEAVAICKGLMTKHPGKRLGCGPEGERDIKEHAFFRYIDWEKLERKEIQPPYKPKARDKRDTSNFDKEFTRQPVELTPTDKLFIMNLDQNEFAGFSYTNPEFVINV

[14] = biological target: T5, Protein kinase C epsilon type; assay: Displacement of [3H]phorbol 12,13-dibutyrate from PKC epsilon-C1B
[15] = biological target: T2, Protein kinase C eta type; assay: Induction of GFP-tagged PKC eta translocation in HeLa cells measured as ratio of fluorescence intensity in plasma membrane to cytosol at 1 uM; type: cell-based; procedure, shortened: as §1
[16] = biological target: T3, Protein kinase C gamma type; assay: Displacement of [3H]phorbol 12,13-dibutyrate from PKC gamma-C1A
[17] = biological target: T6, Protein kinase C beta type; assay: Displacement of [3H]phorbol 12,13-dibutyrate from PKC beta-C1A
Target sequence in this assay (P05771 whole entry): as the sequence (P05771 whole entry) above

[18] = biological target: T7, Protein kinase C delta type (Homo sapiens, UniProt Q05655); assay: Induction of GFP-tagged PKC delta translocation in HeLa cells measured as ratio of fluorescence intensity in plasma membrane to cytosol at 10 uM; type: cell-based; procedure, shortened: as §1
Target sequence in this assay (Q05655 whole entry, looked up): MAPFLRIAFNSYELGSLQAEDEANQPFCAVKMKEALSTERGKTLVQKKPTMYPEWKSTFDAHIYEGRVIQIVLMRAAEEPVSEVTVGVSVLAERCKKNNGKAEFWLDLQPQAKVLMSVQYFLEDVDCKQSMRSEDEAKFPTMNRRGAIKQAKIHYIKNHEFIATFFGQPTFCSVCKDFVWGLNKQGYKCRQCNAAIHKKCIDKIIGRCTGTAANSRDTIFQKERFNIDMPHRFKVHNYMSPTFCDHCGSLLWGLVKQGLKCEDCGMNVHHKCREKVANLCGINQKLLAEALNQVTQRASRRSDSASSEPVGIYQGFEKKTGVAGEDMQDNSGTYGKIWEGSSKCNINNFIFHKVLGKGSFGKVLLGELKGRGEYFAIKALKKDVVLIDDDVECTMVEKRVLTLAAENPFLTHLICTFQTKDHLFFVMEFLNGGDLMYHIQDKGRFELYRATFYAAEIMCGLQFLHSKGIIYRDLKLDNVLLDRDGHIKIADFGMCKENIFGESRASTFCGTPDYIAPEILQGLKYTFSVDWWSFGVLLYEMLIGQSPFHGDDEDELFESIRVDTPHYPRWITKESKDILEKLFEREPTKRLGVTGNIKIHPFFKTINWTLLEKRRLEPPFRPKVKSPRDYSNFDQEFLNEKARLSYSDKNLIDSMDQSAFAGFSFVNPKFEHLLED

[19] = biological target: T7, Protein kinase C delta type; assay: Displacement of [3H]phorbol 12,13-dibutyrate from PKC delta-C1B
[20] = biological target: Protein kinase C theta type (Homo sapiens, UniProt Q04759); assay: Displacement of [3H]phorbol 12,13-dibutyrate from PKC theta-C1B
[21] = biological target: T4, Protein kinase C epsilon type (Homo sapiens); assay: Induction of GFP-tagged PKC epsilon translocation in HeLa cells measured as ratio of fluorescence intensity in plasma membrane to cytosol at 1 uM; type: cell-based; procedure, shortened: as §1
[22] = biological target: T4, Protein kinase C epsilon type (Homo sapiens); assay: Induction of GFP-tagged PKC epsilon translocation in HeLa cells measured as ratio of fluorescence intensity in plasma membrane to cytosol at 0.5 uM; type: cell-based; procedure, shortened: as §1
[23] = biological target: T7, Protein kinase C delta type; assay: Displacement of [3H]phorbol 12,13-dibutyrate from PKC delta-C1A
[24] = biological target: T7, Protein kinase C delta type; assay: Induction of GFP-tagged PKC delta translocation in HeLa cells measured as ratio of fluorescence intensity in plasma membrane to cytosol at 1 uM; type: cell-based; procedure, shortened: as §1
Target sequence in this assay (Q05655 whole entry, looked up): as above

[25] = biological target: T6, Protein kinase C beta type; assay: Induction of GFP-tagged PKC beta translocation in HeLa cells measured as ratio of fluorescence intensity in plasma membrane to cytosol at 1 uM; type: cell-based; procedure, shortened: as §1
Target sequence in this assay (P05771 2-671 limits assumed): as the sequence (P05771 2-671 limits assumed) above

[26] = biological target: T6, Protein kinase C beta type; assay: Induction of GFP-tagged PKC beta translocation in HeLa cells measured as ratio of fluorescence intensity in plasma membrane to cytosol at 0.5 uM; type: cell-based; procedure, shortened: as §1
Target sequence in this assay (P05771 2-671 limits assumed): as above

[27] = biological target: T3, Protein kinase C gamma type; assay: Induction of GFP-tagged PKC gamma translocation in HeLa cells measured as ratio of fluorescence intensity in plasma membrane to cytosol at 1 uM; type: cell-based; procedure, shortened: as §1
[28] = biological target: T1, Protein kinase C alpha type; assay: Induction of GFP-tagged PKC alpha translocation in HeLa cells measured as ratio of fluorescence intensity in plasma membrane to cytosol at 1 uM; type: cell-based; procedure, shortened: as §1

T2 sequence (P24723 whole entry): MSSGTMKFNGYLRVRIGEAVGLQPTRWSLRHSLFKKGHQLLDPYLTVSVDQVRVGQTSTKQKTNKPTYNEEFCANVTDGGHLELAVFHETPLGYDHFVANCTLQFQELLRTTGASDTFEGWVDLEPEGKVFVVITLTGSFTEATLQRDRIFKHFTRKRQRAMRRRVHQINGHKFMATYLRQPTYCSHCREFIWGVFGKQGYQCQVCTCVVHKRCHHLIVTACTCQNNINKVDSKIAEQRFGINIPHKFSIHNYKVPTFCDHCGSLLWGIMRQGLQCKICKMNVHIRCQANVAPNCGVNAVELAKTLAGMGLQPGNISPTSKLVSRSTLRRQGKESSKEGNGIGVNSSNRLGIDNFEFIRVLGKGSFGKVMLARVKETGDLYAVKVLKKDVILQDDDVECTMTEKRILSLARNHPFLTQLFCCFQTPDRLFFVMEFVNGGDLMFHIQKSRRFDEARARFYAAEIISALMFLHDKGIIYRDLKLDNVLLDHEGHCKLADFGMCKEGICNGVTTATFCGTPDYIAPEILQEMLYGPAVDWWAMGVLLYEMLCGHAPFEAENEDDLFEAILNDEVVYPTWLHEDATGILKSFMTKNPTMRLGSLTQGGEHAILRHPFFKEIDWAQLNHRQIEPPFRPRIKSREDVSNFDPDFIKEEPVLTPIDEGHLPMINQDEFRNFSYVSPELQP

Row | Structure (SMILES) | Ratio [5] | Ratio [8] | Ratio [9] | Ratio [10] | Ratio [11] | Ratio [12] | Ratio [15] | Ratio [18] | Ratio [21] | Ratio [22] | other results
1 | CCCCCCCCc1cccc2c1CC[C@@H](CO)NC(=O)[C@H](C(C)C)N2C | 1.96 | 1.72 | 0.98 | 0.97 | 0.97 | 0.97 | 1.46 | 0.95 | 1.66 | 1.65 | Ki [1]: > 10 µM; Ki [2]: 0.144 µM; Ki [3]: 5.2 µM; Ki [4]: > 10 µM; Ki [6]: > 10 µM; Ki [7]: > 10 µM; Ki [13]: > 10 µM; Ki [14]: 0.51 µM; Ki [16]: > 10 µM; Ki [17]: > 10 µM; Ki [19]: 0.216 µM; Ki [20]: 0.29 µM; Ki [23]: > 10 µM
2 | CCCCCCN1C[C@H]2C[C@@H](CO)NC(=O)[C@H](C(C)C)N(C)c3cccc1c32 | 4.29 | 1.92 | 1.79 | 2.38 | 1.53 | 1.01 | 1.84 | 2.41 | 2.73 | 2.42 | Ratio [24]: 0.9; Ratio [25]: 2.39; Ratio [26]: 0.95; Ratio [27]: 0.96; Ratio [28]: 0.97
